For two molecules, Activity results are on record in ChEMBL document CHEMBL1240374, “Selection of mutations to detect multidrug-resistant Mycobacterium tuberculosis strains in Shanghai, China” (2010).

Molecules are shown by their SMILES.

Common to all, as to format: functional
The subject of assay [1] is Mycobacterium tuberculosis. The assay is described as follows: Antibacterial activity against Mycobacterium tuberculosis containing phenotypic rpoB513,katG315,inhA-15,ahpC-10,ahpC-6 mutation assessed as microbial sensitivity by phenotypic drug susceptibility testing. The method, boiled down: (§1)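 Phenotypic DST on clinical M. tuberculosis isolates by the egg-based Löwenstein-Jensen proportion method. Species was confirmed by biochemical tests and PCR. Mutations were found by sequencing. Each mutation is reported as a number and as a percentage of the isolates screened.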

For assay [2], the system named is Mycobacterium tuberculosis. The assay is described as follows: Antibacterial activity against Mycobacterium tuberculosis containing phenotypic embB306 mutation assessed as microbial sensitivity by phenotypic drug susceptibility testing. Summed up:
as §1

The subject of assay [3] is Mycobacterium tuberculosis. The assay is described as follows: Antibacterial activity against drug resistant Mycobacterium tuberculosis containing phenotypic katG315 mutation assessed as cumulative microbial sensitivity by phenotypic drug susceptibility testing. Summed up:
as §1

Assay [4] deals with Mycobacterium tuberculosis. The assay is described as follows: Antibacterial activity against drug resistant Mycobacterium tuberculosis containing phenotypic inhA-15 mutation assessed as cumulative microbial sensitivity by phenotypic drug susceptibility testing. Summed up: as §1
Assay [5] concerns Mycobacterium tuberculosis. The assay is described as follows: Antibacterial activity against drug resistant Mycobacterium tuberculosis containing phenotypic ahpC-10 mutation assessed as cumulative microbial sensitivity by phenotypic drug susceptibility testing. Summed up:
as §1

Assay [6] deals with Mycobacterium tuberculosis. The assay is described as follows: Antibacterial activity against drug resistant Mycobacterium tuberculosis containing phenotypic ahpC-6 mutation assessed as cumulative microbial sensitivity by phenotypic drug susceptibility testing. The method, boiled down:
as §1

For assay [7], the system named is Mycobacterium tuberculosis. The assay is described as follows: Antibacterial activity against drug resistant Mycobacterium tuberculosis containing phenotypic ahpC-12 mutation assessed as cumulative microbial sensitivity by phenotypic drug susceptibility testing. The method, boiled down:
as §1

The subject of assay [8] is Mycobacterium tuberculosis. The assay is described as follows: Antibacterial activity against drug resistant Mycobacterium tuberculosis containing phenotypic ahpC-39 mutation assessed as cumulative microbial sensitivity by phenotypic drug susceptibility testing. The method, boiled down: as §1
Assay [9] relates to Mycobacterium tuberculosis. The assay is described as follows: Antibacterial activity against drug resistant Mycobacterium tuberculosis containing phenotypic inhA-8 mutation assessed as cumulative microbial sensitivity by phenotypic drug susceptibility testing. The method, boiled down:
as §1

In assay [10] the test system is Mycobacterium tuberculosis. The assay is described as follows: Antibacterial activity against drug resistant Mycobacterium tuberculosis containing phenotypic ahpC-9 mutation assessed as cumulative microbial sensitivity by phenotypic drug susceptibility testing. Summed up:
as §1

For assay [11], the system named is Mycobacterium tuberculosis. The assay is described as follows: Antibacterial activity against drug resistant Mycobacterium tuberculosis containing phenotypic inhA25 mutation assessed as cumulative microbial sensitivity by phenotypic drug susceptibility testing. Summed up:
as §1

Assay [12] relates to Mycobacterium tuberculosis. The assay is described as follows: Antibacterial activity against drug resistant Mycobacterium tuberculosis containing phenotypic ahpC-32 mutation assessed as cumulative microbial sensitivity by phenotypic drug susceptibility testing. The method, boiled down:
as §1

Assay [13] has as its system Mycobacterium tuberculosis. The assay is described as follows: Antibacterial activity against drug resistant Mycobacterium tuberculosis containing phenotypic ahpC-15 mutation assessed as cumulative microbial sensitivity by phenotypic drug susceptibility testing. Summed up: as §1
Assay [14] concerns Mycobacterium tuberculosis. The assay is described as follows: Antibacterial activity against drug resistant Mycobacterium tuberculosis containing phenotypic katG295 mutation assessed as cumulative microbial sensitivity by phenotypic drug susceptibility testing. The method, boiled down:
as §1

The test system of assay [15] is Mycobacterium tuberculosis. The assay is described as follows: Antibacterial activity against drug resistant Mycobacterium tuberculosis containing phenotypic katG299 mutation assessed as cumulative microbial sensitivity by phenotypic drug susceptibility testing. The method, boiled down: as §1
In assay [16] the test system is Mycobacterium tuberculosis. The assay is described as follows: Antibacterial activity against drug resistant Mycobacterium tuberculosis containing phenotypic katG322 mutation assessed as cumulative microbial sensitivity by phenotypic drug susceptibility testing. The method, boiled down: as §1
For assay [17], the system named is Mycobacterium tuberculosis. The assay is described as follows: Antibacterial activity against drug resistant Mycobacterium tuberculosis containing phenotypic rpoB531 mutation assessed as cumulative microbial sensitivity by phenotypic drug susceptibility testing. The method, boiled down: as §1
Assay [18] deals with Mycobacterium tuberculosis. The assay is described as follows: Antibacterial activity against drug resistant Mycobacterium tuberculosis containing phenotypic rpoB526 mutation assessed as cumulative microbial sensitivity by phenotypic drug susceptibility testing. The method, boiled down:
as §1

The test system of assay [19] is Mycobacterium tuberculosis. The assay is described as follows: Antibacterial activity against drug resistant Mycobacterium tuberculosis containing phenotypic rpoB516 mutation assessed as cumulative microbial sensitivity by phenotypic drug susceptibility testing. Summed up:
as §1

Assay [20] deals with Mycobacterium tuberculosis. The assay is described as follows: Antibacterial activity against drug resistant Mycobacterium tuberculosis containing phenotypic rpoB533 mutation assessed as cumulative microbial sensitivity by phenotypic drug susceptibility testing. Summed up:
as §1

For assay [21], the system named is Mycobacterium tuberculosis. The assay is described as follows: Antibacterial activity against drug resistant Mycobacterium tuberculosis containing phenotypic rpoB513 mutation assessed as cumulative microbial sensitivity by phenotypic drug susceptibility testing. The method, boiled down:
as §1

The test system of assay [22] is Mycobacterium tuberculosis. The assay is described as follows: Antibacterial activity against drug resistant Mycobacterium tuberculosis containing phenotypic rpoB511 mutation assessed as cumulative microbial sensitivity by phenotypic drug susceptibility testing. The method, boiled down:
as §1

Assay [23] concerns Mycobacterium tuberculosis. The assay is described as follows: Antibacterial activity against drug resistant Mycobacterium tuberculosis containing phenotypic rpoB522 mutation assessed as cumulative microbial sensitivity by phenotypic drug susceptibility testing. Summed up: as §1
Assay [24] relates to Mycobacterium tuberculosis. The assay is described as follows: Antibacterial activity against drug resistant Mycobacterium tuberculosis containing phenotypic rpoB518 mutation assessed as cumulative microbial sensitivity by phenotypic drug susceptibility testing. The method, boiled down:
as §1

Assay [25] relates to Mycobacterium tuberculosis. The assay is described as follows: Antibacterial activity against drug resistant Mycobacterium tuberculosis containing phenotypic rpoB515 mutation assessed as cumulative microbial sensitivity by phenotypic drug susceptibility testing. The method, boiled down: as §1
In assay [26] the test system is Mycobacterium tuberculosis. The assay is described as follows: Antibacterial activity against drug resistant Mycobacterium tuberculosis containing phenotypic rpoB534 mutation assessed as cumulative microbial sensitivity by phenotypic drug susceptibility testing. Summed up:
as §1

Assay [27] has as its system Mycobacterium tuberculosis. The assay is described as follows: Antibacterial activity against drug resistant Mycobacterium tuberculosis containing phenotypic rpoB529 mutation assessed as cumulative microbial sensitivity by phenotypic drug susceptibility testing. The method, boiled down:
as §1

Assay [28] deals with Mycobacterium tuberculosis. The assay is described as follows: Antibacterial activity against drug resistant Mycobacterium tuberculosis containing phenotypic rpoB519 mutation assessed as cumulative microbial sensitivity by phenotypic drug susceptibility testing. The method, boiled down:
as §1

The subject of assay [29] is Mycobacterium tuberculosis. The assay is described as follows: Antibacterial activity against Mycobacterium tuberculosis containing phenotypic rpoB531,rpoB526,rpo533 mutation assessed as microbial sensitivity by phenotypic drug susceptibility testing. The method, boiled down:
as §1

On to `NNC(=O)c1ccncc1` [ISONIAZID], for which the Activity came out at 85.5% in [1]; 89.3% in assay [2]; 72.7% in [3]; 78.5% in assay [4]; 80.6% in assay [5]; 83.1% in [6]. Also, the Activity in assay [7] amounted to 85.5%; in assay [8], 86.4%; in [9], 86.4%; in [10], 87.6%; in [11], 87.6%; in assay [12] it was 88%. Also, the Activity in [13] amounted to 88.4%; in [14] it was 88.8%; in assay [15], 88.8%; in [16] it was 89.3%.
On to `CO[C@H]1/C=C/O[C@@]2(C)Oc3c(C)c(O)c4c(O)c(c(/C=N/N5CCN(C)CC5)c(O)c4c3C2=O)NC(=O)/C(C)=C\C=C\[C@H](C)[C@H](O)[C@@H](C)[C@@H](O)[C@@H](C)[C@H](OC(C)=O)[C@@H]1C` [RIFAMPIN], for which the Activity in assay [17] amounted to 61.2%; in assay [18] it was 79.8%; in assay [19], 87.2%; in assay [20], 90.9%; in [21], 93.8%; in assay [22] it was 94.2%. Besides, the Activity was 95.9% in [23]; 95.9% in [24]; 95.9% in assay [25]; 95.9% in [26]; 95.9% in assay [27]; 96.3% in assay [28]. Further, the Activity in assay [29] and in assay [2] was 93.8% in each case.
